# Screens: PubChem, several laboratories
# KCC2 mod: modulates chloride dependent transport by human KCC2; Q9H2X9; KCC2 cells, thallium flux FluoZin-2 fluorescence; B-score of Tl+ flux slope (higher = more flux/activation; lower = inhibition) at 10 µM; actives 2.2% (n = 190,000);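 active = thallium flux slope and its plate-corrected score both differing from the plate sample mean at a set confidence after two filtering rounds, in either direction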;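 note: slope of fluorescence scaled to starting intensity during 10 to 20 s after thallium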
# Calpain2 inh: inhibitors of pig calpain II; purified calpain II, fluorogenic peptide substrate, 30 min; inhibition, % at 16 µM; actives 0.37% (n = 220,000); AID 1236;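 active = inhibition above about 50%, limit read from the data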
# Mdm2 ligase inh: inhibitors of human Mdm2 E3 ubiquitin ligase; Q00987; cell-based MDM2 ubiquitination luciferase reporter, 2 h; 0 = plate control, 100 = twice control, blank-subtracted; signal enhancement, % at 5 µM; actives 0.11% (n = 210,000);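 active = signal enhancement of 30% or more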;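 note: luminescence tracks abundance of the self-degrading MDM2-luciferase fusion protein; higher signal means inhibition of MDM2 E3 ligase activity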
# Target sequence (Q00987 whole entry, looked up, the tested form may be a part): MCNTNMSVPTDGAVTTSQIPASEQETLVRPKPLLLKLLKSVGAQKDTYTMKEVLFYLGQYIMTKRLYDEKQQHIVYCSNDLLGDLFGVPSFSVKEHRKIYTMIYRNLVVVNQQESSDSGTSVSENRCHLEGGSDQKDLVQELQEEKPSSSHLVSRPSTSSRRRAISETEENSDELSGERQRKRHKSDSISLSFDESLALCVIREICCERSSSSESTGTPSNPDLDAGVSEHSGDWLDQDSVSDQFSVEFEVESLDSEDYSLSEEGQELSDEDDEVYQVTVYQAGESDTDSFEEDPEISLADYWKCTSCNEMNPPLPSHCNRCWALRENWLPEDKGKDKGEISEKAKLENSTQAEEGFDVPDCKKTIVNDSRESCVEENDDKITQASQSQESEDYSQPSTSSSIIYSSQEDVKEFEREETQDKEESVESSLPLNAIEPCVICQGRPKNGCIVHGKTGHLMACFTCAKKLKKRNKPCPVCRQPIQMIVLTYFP
#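 Buffer or medium: Cells held in DMEM | Assay system: Stable mammalian line carrying autodegrading MDM2–luciferase fusion reporter | Quantity: 2000 cells/well | Times: 4 h settle plus 2 h compound, 37 °C | Doses: One concentration, 5 µM, with 0.2% DMSO | Technique: Luminescence with SteadyLite reagent, 15 min at room temperature | Benchmarks: Plate controls and plate blanks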
# ROMK primary: modulators of human ROMK potassium channel | P48048 | Tet-inducible ROMK, thallium flux fluorescence; actives lie on both sides | B-score at 10 µM | actives 2% (n = 130,000);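 active = signal ratio slope over the read window, or its plate-corrected B-score, at least 3 SD from the plate mean, either direction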;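 note: B-score of the F/F0 ratio slope over 7 to 12 s after thallium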
# PKD1 inh: inhibitors of human PKD1 kinase; Q15139; PKD1 kinase fluorescence polarization assay; inhibition, % (no concentration beside the values); actives 0.056% (n = 200,000); in the data active = inhibition above about 50%
# Arbovirus anti: blocks arbovirus infection; inhibition, % at 10 µM; arbovirus infection cell-based antiviral screen; AID 1251; actives 0.37% (n = 200,000); in the data active = inhibition above about 30%
# KCC2 sec1: KCC2 (human) modulation, secondary assay; shares compounds with KCC2 mod; HEK293-KCC2, thallium flux, FluoZin2 fluorescence; hits give high values; normalised thallium flux (F/F0 slope) at 10 µM; actives 15% (n = 3,700); AID 1713;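 active = thallium flux slope above the same plate's solvent-only control mean plus 3 SD; inconclusive = the two replicate wells disagree; inactive = no significant difference from solvent-only control wells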
# KCC2 bumet counter: bumetanide-insensitive thallium flux in KCC2 cells with ouabain, counter-screen; normalized thallium flux at 10 µM; actives 49% (n = 3,700); HEK293-KCC2 + bumetanide/ouabain, thallium flux FluoZin2; hits give high values; shares compounds with KCC2 mod;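 active = thallium entry rate above the same plate's blocked-transporter control wells by more than 3 SD; inconclusive = the two repeat wells disagree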;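 note: raw slope of fluorescence over initial fluorescence between 10 and 20 s after thallium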
# KCC2 secondary2: confirmation of human KCC2 transport modulators; shares compounds with KCC2 mod; HEK293-KCC2, thallium flux FluoZin2 fluorescence; actives lie on both sides; F/F0 rise rate, 10–20 s post-thallium; normalized thallium flux at 10 µM; actives 23% (n = 3,700); AID 1715;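 active = thallium flux slope more than 3 SD above or below the plate's solvent-only control mean, mostly below; inconclusive = the two repeat wells disagreed; inactive = no significant shift from solvent-only controls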
# HEK counter1: parental HEK flux effect, counter-screen | shares compounds with KCC2 mod | HEK293 parental cells, thallium flux FluoZin2, ouabain; baseline-ratio fluorescence slope, 10–20 s after thallium | thallium flux rate (normalised fluorescence) at 10 µM | actives 46% (n = 3,700);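 active = thallium flux rate significantly above the same plate's solvent-only control wells, beyond their mean plus 3 SD; inconclusive = the two replicate wells gave conflicting results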
# KCC2 retest ouab: confirmation of human KCC2 modulators with ouabain | shares compounds with KCC2 mod | HEK293-KCC2, thallium flux FluoZin2 fluorescence; bidirectional: low = inhibitor, high = activator | raw Tl+ flux slope (below DMSO = inhibition, above = activation) at 10 µM | actives 48% (n = 3,700) | AID 1717;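 active = thallium flux slope beyond 3 SD from same-plate DMSO control mean in most replicates, usually higher, sometimes lower; inconclusive = repeat tests gave conflicting results; inactive = no significant difference from controls in most replicates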;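 note: slope of initial-normalized fluorescence between seconds 10 and 20 after thallium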
# HEK counter2: counter-screen for KCC2 modulators: effect in parental HEK293 cells; shares compounds with KCC2 mod; thallium flux FluoZin-2 fluorescence slope; thallium flux slope at 10 µM; actives 33% (n = 3,700);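 active = thallium flux slope above the same plate's solvent-control mean plus 3 SD in both duplicate wells; inconclusive = duplicate wells that disagreed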;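 note: run without ouabain in cells lacking the KCC2 cotransporter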
# Hits are given with their value; - = inactive; ? = inconclusive; . = not tested or not shown. Compounds with a hit are over-represented: about 3.7% of the library has one in this group of screens.
SMILES,KCC2 mod,Calpain2 inh,Mdm2 ligase inh,ROMK primary,PKD1 inh,Arbovirus anti,KCC2 sec1,KCC2 bumet counter,KCC2 secondary2,HEK counter1,KCC2 retest ouab,HEK counter2
CC/C(=N/Nc1ccccc1)c1cnnc(-c2ccccc2)n1,2.7,-,-,-,-,-,-,-,-,-,-,-
Cc1ccccc1Nc1nc(N)nc(COC(=O)c2cccn2C)n1,-,-,-,.,-,-,.,.,.,.,.,.
CN1CCC/C1=C1/C(=O)N(c2ccccc2)N=C1NC(=O)Nc1cccc(Cl)c1,-,-,-,-,-,-,.,.,.,.,.,.
O=C1Nc2ccccc2C(O)(C(=O)N2CCCCC2)N1c1ccccc1 (stereo unspecified),-,-,-,.,-,-,.,.,.,.,.,.
O=C(/C=C/c1ccco1)Oc1cccc2cccnc12,-,-,-,.,.,.,.,.,.,.,.,.
Cc1[nH]c2ccccc2c1/C=C/c1nc2ccccc2c(=O)n1CCO,-4.18,-,-,-,-,-,-,0.00241,-,-,?,-
COc1ccc(/C=N/NC(=O)c2nc(Cl)c(Cl)c(N)c2Cl)cc1COc1ccc(F)cc1F,-,-,-,.,-,-,.,.,.,.,.,.
Cn1nnc(NC(=O)c2ccc3ccccc3c2)n1,-,-,-,-,-,-,.,.,.,.,.,.
O=S(=O)(NCc1ccccc1)c1ccc(Cl)c(S(=O)(=O)NCc2ccccc2)c1,.,-,-,-,-,-,-,-,?,-,0.0129,-
O=C(O)/C=C/c1cn(Cc2ccccc2)nc1-c1ccc(Cl)cc1,-4.7,-,-,-,-,-,?,-,?,-,0.012,-
NS(=O)(=O)c1ccc(CNC(=S)Nc2ccc(F)c(Cl)c2)cc1,-,-,-,-,-,-,.,.,.,.,.,.
COC(=O)C(Cc1ccccc1)NC(=O)c1cc(S(=O)(=O)N(C)C)ccc1Cl (stereo unspecified),-,-,-,-,-,-,.,.,.,.,.,.
On1c(-c2ccccc2)nc2ccc(Cl)cc21,-,-,-,.,-,-,.,.,.,.,.,.
COc1ccc(S(=O)(=O)Nc2ccccc2C(=O)Nc2nc(-c3ccc(F)cc3)cs2)cc1OC,-6.2,-,-,-,-,-,0.006,-,-,?,0.012,-
Cc1ccc(C)n1N1C(=O)/C(=C\c2ccc(Cl)cc2)SC1=S,-,-,-,.,-,-,.,.,.,.,.,.
Cn1cnc(S(=O)(=O)Nc2ccc(OC(F)F)cc2)c1,-,-,-,-,.,.,.,.,.,.,.,.
CCC(=O)N1CCc2cc(OC)c(OC)cc2C1COc1ccccc1OC (stereo unspecified),-5,-,-,-,-,-,-,-,-,-,-,-
FC(F)(F)c1ccc(Cl)c(NC(=S)N/N=C/c2ccccc2C(F)(F)F)c1,4.86,-,-,-,-,-,-,0.0144,?,0.0143,?,0.0131
CCOc1cc(S(=O)(=O)NCc2ccccc2)ccc1F,.,-,-,-,-,-,?,-,0.0241,-,?,-
CCn1nc(NC(=O)c2ccccn2)c2cc3cc(C)ccc3nc21,7.3,-,-,.,-,-,-,-,-,-,-,?
O=C(O)c1cc([N+](=O)[O-])ccc1NCc1ccccc1Cl,-4.53,-,.,-,-,-,?,0.00558,0.0225,?,0.0115,-
